# Source: PubChem (Broad Institute)
# PAX8 inh HTS: lowers PAX8-driven luciferase in RMG-I cells. RMG-I TPO-luciferase reporter, SteadyGlo, 24 h. inhibition, % at 12.6 µM. hit rate 1.2% among 360,000. AID 652154;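 active = mean replicate inhibition at least 60% with every replicate also reaching 60%; inconclusive = only one of the two criteria is met; inactive = mean below 60% and not all replicates reaching 60%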;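 note: luciferase light reporting Pax8 driven TPO promoter activity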
# RAD54 inh: RAD54 (human) branch migration inhibition. Q92698. RAD54 Holliday junction branch migration, FAM/BHQ fluorescence. inhibition, % at 10.4 µM. hit rate 0.14% among 360,000. AID 602329;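 active = mean normalized replicate activity at least 40 and at least half of replicates scoring 40 or more; inconclusive = only one of the two criteria met; inactive = mean below 40 and under half of replicates reaching 40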;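 note: inhibitors cause a drop in the FAM fluorescence signal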
# Target sequence (Q92698 whole entry, looked up): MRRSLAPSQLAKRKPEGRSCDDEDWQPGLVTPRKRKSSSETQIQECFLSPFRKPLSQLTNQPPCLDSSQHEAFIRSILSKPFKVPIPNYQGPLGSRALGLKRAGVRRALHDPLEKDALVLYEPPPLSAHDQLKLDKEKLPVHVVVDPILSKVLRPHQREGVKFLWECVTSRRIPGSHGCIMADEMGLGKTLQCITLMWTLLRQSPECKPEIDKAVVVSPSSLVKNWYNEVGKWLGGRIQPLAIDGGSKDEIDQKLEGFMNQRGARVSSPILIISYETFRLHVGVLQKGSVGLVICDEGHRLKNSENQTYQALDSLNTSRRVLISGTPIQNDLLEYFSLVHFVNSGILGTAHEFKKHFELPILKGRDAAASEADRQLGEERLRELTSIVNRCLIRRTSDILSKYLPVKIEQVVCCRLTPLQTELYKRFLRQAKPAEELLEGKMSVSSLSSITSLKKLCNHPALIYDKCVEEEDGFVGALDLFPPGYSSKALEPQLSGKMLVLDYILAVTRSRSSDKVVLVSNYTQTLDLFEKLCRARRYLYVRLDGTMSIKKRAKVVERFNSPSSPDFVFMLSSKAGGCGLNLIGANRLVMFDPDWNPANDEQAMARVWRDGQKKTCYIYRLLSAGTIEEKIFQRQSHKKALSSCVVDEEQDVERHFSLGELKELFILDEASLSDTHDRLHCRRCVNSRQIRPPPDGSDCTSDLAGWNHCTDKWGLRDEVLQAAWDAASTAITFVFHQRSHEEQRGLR
# FN deposition inh: fibronectin deposition inhibition; AH1F fibroblasts, Alexa488-fibronectin deposition fluorescence, overnight; inhibition, % at 12.6 µM; hit rate 0.086% among 350,000;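 active = mean inhibition across replicates of 30% or more, regardless of how many single replicates reach that level; inconclusive = mean under 30% yet at least half of replicates reach 30%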
#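 Material: AH1F fibroblasts assembling fluorescent fibronectin matrix; amount: 10000 AH1F cells/well; medium: DMEM, 2% serum; reagent: Alexa488-fibronectin, 24 nM final in well; dosing: single compound dose, delivered by pin transfer; incubation: 1 h adhesion, overnight exposure; detection: fluorescence after three HBSS washes, excitation 485 nm, emission 525 nm; measure: fibronectin deposition inhibition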
# RAD52 inh: RAD52 (human) annealing inhibition. P43351. recombinant RAD52 DNA annealing, FRET fluorescence. inhibition, % at 18.7 µM. hit rate 0.46% among 360,000;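 active = every replicate showing at least 50% inhibition; inconclusive = mean inhibition at least 50% but not in every replicate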
# Numbers stand for hits; - = inactive; ? = inconclusive; . = no result shown. A selection: hits, their analogues and other compounds. The true share with any hit is near 1.3%.
SMILES,PAX8 inh HTS,RAD54 inh,FN deposition inh,RAD52 inh
C[C@@H]1CN([C@H](C)CO)C(=O)c2cccc(NC(=O)c3ccc(-c4nccs4)cc3)c2O[C@H]1CN(C)Cc1ccc(C(=O)O)cc1,.,-,.,-
O=C(C[C@@H]1CC[C@@H]2[C@H](COC[C@H](O)CN2Cc2ccc(F)cc2)O1)NCc1ccccc1Cl,-,-,-,-
COC(=O)[C@]12C[C@H](CC(=O)N3CCN(C(=O)c4ccco4)CC3)C(=O)N(Cc3ccccc3)C1=C[C@H](C(C)(C)C)O[C@@H]2C,74,.,-,-
C[C@@H](NC(=O)C[C@@H]1CC[C@@H]2[C@H](COC[C@H](O)CN2Cc2cc(F)ccc2F)O1)c1ccccc1,68,-,-,-
C[C@@H]1CCCCO[C@H](CN(C)Cc2ccc(C(=O)O)cc2)[C@H](C)CN([C@@H](C)CO)C(=O)c2cc(NC(=O)c3ccncc3)ccc2O1,-,-,.,101
CO[C@@H]1CN(C)C(=O)c2cc(NC(C)=O)ccc2OC[C@@H](C)N(Cc2ccccc2C(=O)O)C[C@@H]1C,-,-,-,-
NS(=O)(=O)c1ccc(NC(=O)c2cc(Cl)ccc2Cl)cc1,-,-,-,-
O=C(C[C@@H]1CC[C@@H]2[C@H](COC[C@H](O)CN2S(=O)(=O)c2ccc(F)cc2)O1)NCC1CC1,-,-,-,-
CCn1c(C)nc2cc(OC)ccc21,-,-,-,-
O=C(Nc1ccc(Cl)c(Cl)c1)N[C@H]1CC[C@@H](CCn2cc(C3CCCCC3)nn2)O[C@H]1CO,-,-,-,-
CCc1ccc(/C=C2\SC(=S)N(CCCC(=O)N(CCO)c3ccccc3)C2=O)cc1,94,-,-,-
N#CC1(Cc2ccccc2Cl)c2ccccc2C=CN1C(=O)c1ccccc1 (centres undefined),.,-,.,.
CCN1CCN(c2ccc(NC(=O)c3ccc([N+](=O)[O-])o3)cc2Cl)CC1,83.3,.,-,-
C[C@H]1CCCCO[C@@H](CN(C)C(=O)CCCN(C)C)[C@@H](C)CN([C@@H](C)CO)C(=O)c2cc(NC(=O)Nc3ccc(F)cc3)ccc2O1,-,-,.,52.4
CCCCCOC(=O)Cn1c(=O)oc2ccccc21,-,-,-,-
CCNC(=O)C1(C)CCCN(CC(=O)c2ccccc2OC)C1 (centres undefined),.,-,-,-
CNc1ccc(/C=C2\COc3ccccc3C2=O)cc1[N+](=O)[O-],.,-,.,.
NC(N)=NN=C(c1ccc(F)cc1)c1ccc(C(F)(F)F)cc1,95,.,.,-
O=C(c1ccoc1)N1CCC(CO)(CCc2ccccc2)CC1,-,-,.,-
O=C(C[C@@H]1C[C@@H]2c3cc(NC(=O)NC4CCCC4)ccc3O[C@@H]2[C@@H](CO)O1)NCCN1CCCCC1,-,-,-,-
Cc1ccc(OCC(=O)N(Cc2ccc(C)o2)C2CCS(=O)(=O)C2)cc1 (centres undefined),-,-,-,-
CC(C)/C=C(/C(=O)c1ccc(Cl)cc1Cl)n1cncn1,-,.,-,-
CCc1cnc(N2[C@@H](C#N)[C@@H](c3ccc(C#CCC4CCCC4)cc3)[C@@H]2CO)s1,73,-,-,-
COc1cccc(/C=C2\SC(=S)N(CCCC(=O)N3CCCC3)C2=O)c1,-,-,.,-
COc1cc(/C=N/NC(N)=S)ccc1OC(=O)c1ccc(C)cc1,81,.,-,.
SMILES,PAX8 inh HTS,RAD54 inh,FN deposition inh,RAD52 inh
C[C@@H]1CN([C@@H](C)CO)C(=O)c2cc(NC(=O)Nc3ccc(F)cc3)ccc2O[C@@H]1CN(C)Cc1ccc(Oc2ccccc2)cc1,74.6,-,-,-
O=C(C[C@@H]1CC[C@@H]2[C@H](COC[C@@H](O)CN2S(=O)(=O)c2ccc(F)cc2)O1)NCC1CCCCC1,-,-,-,71
O=C(Cn1ncc(Cl)c(Cl)c1=O)N1CCN(Cc2ccccc2)CC1,73,.,-,-
NCCCn1c(C(=O)c2cc(Cl)c(N)c(Cl)c2)c2ccc(C(F)(F)F)cc2[n+]1[O-],-,-,-,-
C[C@@H]1CN([C@@H](C)CO)S(=O)(=O)c2ccc(C#Cc3ccccc3F)cc2O[C@@H]1CN(C)C(=O)c1ccc2c(c1)OCO2,78,-,.,-
C=CCN1C(=O)[C@]2(O[C@H](CCO)[C@@H]([Si](C)(C)c3ccc(OC)cc3)[C@@H]2C)c2ccccc21,94,-,.,-
CCCCn1nc(C(=O)Nc2cc(C(F)(F)F)ccc2N2CCOCC2)ccc1=O,93,-,-,-
OC1c2cc(Br)ccc2N=C2CCCCCN21 (centres undefined),70,-,.,-
Cc1cc(NCCCN2CCOCC2)n2c(nc3ccccc32)c1C#N,-,53,-,.
COc1ccc(C#Cc2ccc([C@@H]3[C@H](CO)N4CCCCN(C(=O)Nc5cccc(F)c5)C[C@@H]34)cc2)cc1,76.3,-,.,-
CC=Cc1ccc2n(c1=O)C[C@H]1[C@H](CO)[C@@H](C(=O)NC3CCC3)N(CC)[C@@H]21 (mixture of isomers),87,-,.,-
O=C(Nc1ccc(OCC(F)(F)C(F)F)c(C(F)(F)F)c1)c1ccccc1O,100,-,-,.
CN(C)CCCN(C(=O)CCc1ccccc1)c1nc2c(F)cccc2s1,.,-,.,.
Oc1c(CN2CCN(c3ccccc3)CC2)cc(Br)c2cccnc12,84.6,-,-,-
Cc1cccc(/C=N/Nc2cc(N3CCOCC3)nc(N3CCOCC3)n2)c1,.,.,36,-
CCN(CC)C(=O)c1sc(NC(=O)C(C)C)c(C#N)c1C,-,-,-,-
COc1ccc(NC(=S)NC23CN4CN(CN(C4)C2)C3)cc1,-,-,-,.
CCCN(C[C@H]1N[C@H](CO)[C@@H]1c1ccc(-c2cccnc2)cc1)C(C)=O,-,-,-,-
CCN(CC)C(=O)Cn1cc(S(=O)(=O)CC(=O)Nc2ccc3c(c2)OCCO3)c2ccccc21,-,.,-,-
O=C(NC1CC1)c1ccc2c(c1)C1C3CCC(C3)C1C(c1ccccc1)N2 (centres undefined),115,.,-,-
CCOC(=O)C1CCN(C(=S)Nc2cc(C)ccc2C)CC1,-,.,-,-
CCN1CCS/C1=C/C=C/C1=[N+](CC)CCS1,.,-,.,.
COc1c(Cl)cc(Cl)cc1/C=C/C(=O)c1ccc(NC(=O)c2cccs2)cc1,81,-,-,-
C=CCNC(=S)N(C1CCCCC1)C1CCCCC1,-,-,.,-
CCOc1ccc(CCN2C(=O)C(=O)N([C@@H](Cc3ccc(O)cc3)CN3CCC[C@H]3CN3C(=O)C(=O)NC[C@@H]3Cc3ccc(O)cc3)C[C@@H]2Cc2ccc(O)cc2)cc1,-,.,-,-
C[C@H]1CCCCO[C@H](CN(C)Cc2ccc(C(=O)O)cc2)[C@@H](C)CN([C@@H](C)CO)C(=O)c2cc(NC(=O)c3ccncc3)ccc2O1,-,-,.,102
